Measurements taken from ChEMBL document CHEMBL1127424, “7-azetidinylquinolones as antibacterial agents. 2. Synthesis and biological activity of 7-(2,3-disubstituted-1-azetidinyl)-4-oxoquinoline- and -1,8-naphthyridine-3-carboxylic acids. Properties and structure-activity relationships of quinolones with an azetidine moiety” (J Med Chem, 1994).
≈ marks a conversion by molar mass, not a printed value.

Columns and labels:
[1] = Solubility (buffer pH 7.4); type: physicochemical; conditions: read-out: S
Method in brief: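 Excess solid shaken in 0.05 M phosphate buffer pH 7.4 for 24 h at 25 °C. Suspension filtered through 0.22 μm, discarding the first portion. Filtrate diluted in 0.1 N HCl or 0.1 N NaOH and read by UV at the compound's absorbance maximum.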

[2] = HPLC capacity factor (k'); type: ADME
Method in brief: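 Ion-pair reversed-phase HPLC on ODS-2 (10 μm) at 45 °C. Mobile phase: 10 mM sodium heptanesulfonate plus 50 mM KH2PO4 (pH 3.5)–methanol 45:55, 1 mL/min. Samples at 100 μg/mL in DMF, injected in duplicate, UV 280 nm. k' = (tR − t0)/t0.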

[3] = Measured ionization constant (pKa); type: physicochemical; conditions: read-out: pKa1
Method in brief: (§1)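 Spectrophotometric titration at 20 ± 1 °C, 0.1 M ionic strength, pH varied with H2SO4 or NaOH made up in the compound stock. Absorbance followed at compound-specific wavelengths chosen from 200–400 nm scans. pKa1 and pKa2 taken as the inflection points of the two-step absorbance vs pH curve.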

[4] = Dissociation constant (pKa); type: physicochemical; conditions: read-out: pKa2; method in brief: as §1
Escherichia coli [5] = assay: In vitro minimum inhibitory concentration for Escherichia coli ATCC 10799; type: functional
Method in brief: (§2)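 Serial 2-fold agar dilution in Mueller Hinton medium, run alongside a reference quinolone. Inoculum adjusted to 10⁸ cfu/mL; compound range 0.007–16 μg/mL.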

Pseudomonas aeruginosa = assay: In vitro minimum inhibitory concentration for Pseudomonas aeruginosa ATCC 10145; type: functional; method in brief: as §2
Mus musculus [6] = assay: Evaluation of efficacy on systemic infections Staphylococcus aureus HS-93, after oral administration in mice; type: functional
Method in brief: (§3)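 Single oral dose given immediately after infection, one of four doses per group, chosen from in vitro activity. Survival scored after one week. ED50 (total mg/kg protecting 50%) interpolated from survival rates.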

Enterococcus faecalis [7] = assay: In vitro minimum inhibitory concentration for Streptococcus faecalis ATCC 10541; type: functional; method in brief: as §2
[8] = test system: Staphylococcus epidermidis; assay: In vitro minimum inhibitory concentration for Staphylococcus epidermidis ATCC 155-1; type: functional; method in brief: as §2
Morganella morganii = assay: In vitro minimum inhibitory concentration for Morganella morganii ATCC 8019; type: functional; method in brief: as §2
Klebsiella pneumoniae = assay: In vitro minimum inhibitory concentration to inhibit Klebsiella pneumoniae ATCC 10031; type: functional; method in brief: as §2
Proteus vulgaris = assay: In vitro minimum inhibitory concentration for Proteus vulgaris ATCC 8427; type: functional; method in brief: as §2
Mus musculus [9] = assay: Evaluation of efficacy on systemic infections Pseudomonas aeruginosa HS-116, after oral administration in mice; type: functional; method in brief: as §3
Staphylococcus aureus = assay: In vitro minimum inhibitory concentration for Staphylococcus aureus ATCC 25178; type: functional; method in brief: as §2
Bacillus cereus = assay: In vitro minimum inhibitory concentration for Bacillus cereus ATCC 11778; type: functional; method in brief: as §2
Bacillus subtilis = assay: In vitro minimum inhibitory concentration for Bacillus subtilis ATCC 6633; type: functional; method in brief: as §2
Mus musculus [10] = assay: Evaluation of efficacy on systemic infections Escherichia coli HM-42, after oral administration in mice; type: functional; method in brief: as §3
Enterobacter cloacae = assay: In vitro minimum inhibitory concentration for Enterobacter cloacae ATCC 23355; type: functional
[11] = AUC (0-4 hr) ug/ml/h; type: ADME, cell-free; set-up: time < 4 hr; concentration or dose not given beside the values; conditions: plasma
Method in brief: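 Mice dosed once orally at 50 mg/kg; blood taken from groups of six mice at 0.5, 1, 2 and 4 h. Serum drug assayed by disk agar diffusion bioassay (Bacillus subtilis ATCC 6633 on Seed Agar, 37 °C, 18 h), giving total activity.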

[12] = Measured inonisation constant (pKa); type: physicochemical; conditions: read-out: pKa2; method in brief: as §1
Escherichia coli [13] = assay: In vitro minimum inhibitory concentration to inhibit Escherichia coli ATCC 10799; type: functional
Method in brief: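 Serial 2-fold agar dilution on Mueller Hinton medium, run alongside 1b as comparator. Inoculum adjusted to 10⁸ cfu/mL; compound range 0.007 to 16 μg/mL. Incubated 37 °C for 18 h. MIC taken as the lowest concentration preventing visible growth.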

Enterococcus faecalis [14] = assay: microbe, parasite or virus in culture; conditions: ATCC 10541

SMILES	solubility [1]	Log k' [2]	pKa [3]	pKa [4]	MIC (Escherichia coli [5])	MIC (Pseudomonas aeruginosa)	ED50 (Mus musculus [6])	MIC (Enterococcus faecalis [7])	MIC [8]	MIC (Morganella morganii)	MIC (Klebsiella pneumoniae)	MIC (Proteus vulgaris)	ED50 (Mus musculus [9])	MIC (Staphylococcus aureus)	MIC (Bacillus cereus)	MIC (Bacillus subtilis)	ED50 (Mus musculus [10])	MIC (Enterobacter cloacae)	AUC [11]	other results
CNC1(C)CN(c2cc3c(cc2F)c(=O)c(C(=O)O)cn3C2CC2)C1	0.7 µg/mL (≈ 2.03 µM)	0.0875	6.47	8.65																
C[C@H]1[C@H](N)CN1c1c(F)cc2c(=O)c(C(=O)O)cn(C3CC3)c2c1Cl	12 µg/mL (≈ 32.8 µM)	0.1361	6.04	8.47	0.007 µg/mL (≈ 0.0191 µM)	0.12 µg/mL (≈ 0.328 µM)	9.6 mg/kg	0.06 µg/mL (≈ 0.164 µM)	0.03 µg/mL (≈ 0.082 µM)	0.03 µg/mL (≈ 0.082 µM)	0.007 µg/mL (≈ 0.0191 µM)	0.03 µg/mL (≈ 0.082 µM)	38 mg/kg	0.03 µg/mL (≈ 0.082 µM)	0.03 µg/mL (≈ 0.082 µM)	0.03 µg/mL (≈ 0.082 µM)	2.8 mg/kg	0.03 µg/mL (≈ 0.082 µM)	5200 ng·h/mL	
CCNC1CN(c2cc3c(cc2F)c(=O)c(C(=O)O)cn3C2CC2)C1			6.48																	pKa [12]: 8.62
C[C@H]1[C@H](N)CN1c1nc2c(cc1F)c(=O)c(C(=O)O)cn2C1CC1	20.3 µg/mL (≈ 61.1 µM)	-0.0304	6.26	8.31	0.03 µg/mL (≈ 0.0903 µM)	0.5 µg/mL (≈ 1.5 µM)	13.8 mg/kg	0.25 µg/mL (≈ 0.752 µM)	0.12 µg/mL (≈ 0.361 µM)	0.03 µg/mL (≈ 0.0903 µM)	0.03 µg/mL (≈ 0.0903 µM)	0.06 µg/mL (≈ 0.181 µM)	95.4 mg/kg	0.12 µg/mL (≈ 0.361 µM)	0.06 µg/mL (≈ 0.181 µM)	0.03 µg/mL (≈ 0.0903 µM)	3.5 mg/kg	0.03 µg/mL (≈ 0.0903 µM)	27200 ng·h/mL	
C[C@H]1[C@H](N)CN1c1c(F)cc2c(=O)c(C(=O)O)cn(C3CC3)c2c1F	23.2 µg/mL (≈ 66.4 µM)	0.0755	6.13	8.35	0.015 µg/mL (≈ 0.0429 µM)	0.25 µg/mL (≈ 0.716 µM)	9 mg/kg	0.25 µg/mL (≈ 0.716 µM)	0.06 µg/mL (≈ 0.172 µM)	0.03 µg/mL (≈ 0.0859 µM)	0.03 µg/mL (≈ 0.0859 µM)	0.06 µg/mL (≈ 0.172 µM)	22.1 mg/kg	0.06 µg/mL (≈ 0.172 µM)	0.06 µg/mL (≈ 0.172 µM)	0.03 µg/mL (≈ 0.0859 µM)	2 mg/kg	0.03 µg/mL (≈ 0.0859 µM)	24500 ng·h/mL	
CN[C@H]1CN(c2c(F)cc3c(=O)c(C(=O)O)cn(C4CC4)c3c2F)[C@@H]1C	13.1 µg/mL (≈ 36.1 µM)	0.292	6.13	8.5	0.06 µg/mL (≈ 0.165 µM)	0.5 µg/mL (≈ 1.38 µM)	11.2 mg/kg	0.5 µg/mL (≈ 1.38 µM)	0.06 µg/mL (≈ 0.165 µM)	0.06 µg/mL (≈ 0.165 µM)	0.03 µg/mL (≈ 0.0826 µM)	0.12 µg/mL (≈ 0.33 µM)	70.5 mg/kg	0.06 µg/mL (≈ 0.165 µM)	0.06 µg/mL (≈ 0.165 µM)	0.03 µg/mL (≈ 0.0826 µM)	2.3 mg/kg	0.03 µg/mL (≈ 0.0826 µM)	20800 ng·h/mL	
CN[C@H]1CN(c2cc3c(cc2F)c(=O)c(C(=O)O)cn3C2CC2)[C@@H]1C	9.2 µg/mL (≈ 26.6 µM)	0.179	6.5	8.6	0.06 µg/mL (≈ 0.174 µM)	0.5 µg/mL (≈ 1.45 µM)	23.3 mg/kg	0.25 µg/mL (≈ 0.724 µM)	0.06 µg/mL (≈ 0.174 µM)	0.06 µg/mL (≈ 0.174 µM)	0.03 µg/mL (≈ 0.0869 µM)	0.12 µg/mL (≈ 0.347 µM)	80.4 mg/kg	0.12 µg/mL (≈ 0.347 µM)	0.12 µg/mL (≈ 0.347 µM)	0.03 µg/mL (≈ 0.0869 µM)	2 mg/kg	0.03 µg/mL (≈ 0.0869 µM)	10300 ng·h/mL	
NC1CN(c2c(F)cc3c(=O)c(C(=O)O)cn(C4CC4)c3c2F)C1	1.8 µg/mL (≈ 5.37 µM)	-0.0438	6.12	8.2																
C[C@@H]1[C@@H](N(C)C)CN1c1cc2c(cc1F)c(=O)c(C(=O)O)cn2C1CC1	96.3 µg/mL (≈ 268 µM)	0.668	6.29	7.9	0.5 µg/mL (≈ 1.39 µM)	4 µg/mL (≈ 11.1 µM)	62.1 mg/kg	4 µg/mL (≈ 11.1 µM)	0.12 µg/mL (≈ 0.334 µM)	0.5 µg/mL (≈ 1.39 µM)	0.06 µg/mL (≈ 0.167 µM)	0.5 µg/mL (≈ 1.39 µM)	135 mg/kg	0.25 µg/mL (≈ 0.696 µM)	0.5 µg/mL (≈ 1.39 µM)	0.06 µg/mL (≈ 0.167 µM)	4.5 mg/kg	0.5 µg/mL (≈ 1.39 µM)	12100 ng·h/mL	
CC1(N)CN(c2nc3c(cc2F)c(=O)c(C(=O)O)cn3C2CC2)C1	13.9 µg/mL (≈ 41.8 µM)	-0.1606	6.38	8.21																
CCn1cc(C(=O)O)c(=O)c2cc(F)c(N3C[C@@H](N)[C@@H]3C)c(F)c21		0.0145				1 µg/mL (≈ 2.96 µM)	5.1 mg/kg	1 µg/mL (≈ 2.96 µM)	0.12 µg/mL (≈ 0.356 µM)	0.06 µg/mL (≈ 0.178 µM)	0.015 µg/mL (≈ 0.0445 µM)	0.25 µg/mL (≈ 0.741 µM)	56.3 mg/kg	0.25 µg/mL (≈ 0.741 µM)	0.25 µg/mL (≈ 0.741 µM)	0.06 µg/mL (≈ 0.178 µM)	4 mg/kg	0.06 µg/mL (≈ 0.178 µM)		MIC (Escherichia coli [13]): 0.12 µg/mL (≈ 0.356 µM)
C[C@@H]1[C@@H](N(C)C)CN1c1c(F)cc2c(=O)c(C(=O)O)cn(C3CC3)c2c1F	97.1 µg/mL (≈ 257 µM)	0.769	6.08	8.2	0.25 µg/mL (≈ 0.662 µM)	2 µg/mL (≈ 5.3 µM)	17.9 mg/kg	1 µg/mL (≈ 2.65 µM)	0.06 µg/mL (≈ 0.159 µM)	0.25 µg/mL (≈ 0.662 µM)	0.06 µg/mL (≈ 0.159 µM)	0.25 µg/mL (≈ 0.662 µM)	164 mg/kg	0.12 µg/mL (≈ 0.318 µM)	1 µg/mL (≈ 2.65 µM)	0.015 µg/mL (≈ 0.0397 µM)	3.1 mg/kg	0.12 µg/mL (≈ 0.318 µM)	23200 ng·h/mL	
O=C(O)c1cn(C2CC2)c2cc(N3CCNCC3)c(F)cc2c1=O [CIPROFLOXACIN]						0.12 µg/mL (≈ 0.362 µM)	45.1 mg/kg		0.5 µg/mL (≈ 1.51 µM)	0.06 µg/mL (≈ 0.181 µM)		0.06 µg/mL (≈ 0.181 µM)	70.3 mg/kg	0.25 µg/mL (≈ 0.754 µM)	0.25 µg/mL (≈ 0.754 µM)	0.06 µg/mL (≈ 0.181 µM)	3 mg/kg		2300 ng·h/mL	MIC (Enterococcus faecalis [14]): 0.5 µg/mL (≈ 1.51 µM)
